Assay results from the EternaBench riboswitch data.

Tested on: MS2 coat protein
Assay: apparent Kd, MS2 coat protein; higher = weaker binding; RNA-MaP array; FMN 200 µM where present
Procedure, shortened: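 Designs were transcribed by stalled E. coli RNA polymerase on Illumina sequencing-chip clusters. They were titrated with SNAP-549-labelled MS2 coat protein from 0.7 or 1.5 nM, doubling to 3 µM, without and then with constant ligand. Buffer: 100 mM Tris-HCl pH 7.5, 80 mM KCl, 4 mM MgCl2, BSA, DTT, yeast tRNA, Tween-20. Green signal was normalised to red-channel RNA signal and control-cluster median Fmax. Apparent Kd is the median of filtered per-cluster binding-curve fits.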

[1] = designed as: OFF switch for flavin mononucleotide, no ligand
[2] = ligand present: flavin mononucleotide, designed as: OFF switch for flavin mononucleotide
[3] = designed as: ON switch for flavin mononucleotide, no ligand
[4] = ligand present: flavin mononucleotide, designed as: ON switch for flavin mononucleotide

| Sequence | apparent Kd [1] [nM] | apparent Kd [2] [nM] | apparent Kd [3] [nM] | apparent Kd [4] [nM] |
| --- | --- | --- | --- | --- |
| CAUUCGUGUCUAGGAUAUGAGUGACAAGCACGAGAUUUUCUCGCCGCUAGCUCAGAAGGAGACAUGAGGAUCACCCAUGUAAGG | 96.4 | 17.4 | – | – |
| GUCGGAAACGACAAUGAUAGGACUGAGGAUAUACAUAAGUAAGUCCACACAUGAGGAUCACCCAUGUAGAAGGCAGUCCUAUCU | 21.9 | 187 | – | – |
| AAUUACAGAUAAGGAUAUUGACAUGAGGAUCACCCAUGUAUUUGGGAAUGUUUACUGAAUUCUUACGAGAAGGUAUACGUACUU | 123 | 87 | – | – |
| UCAUGUAUGUAGGAUAUCGAUGUCUUCGGACAUCGAGAAGGACGUACAUGAGGAUCACCCAUGUAACUUGCAUG | 17.9 | 16.6 | – | – |
| ACCUUACUGGUCAGGAUAUACAGUCUUGGGUGGGUGUAGAAGGGACAUGAGGAUCACCCAUGUAGGUUGCAGCA | 129 | 126 | – | – |
| AAAAAGGCAGGAUAUACAUGAGGAUCACCCAUGUAAAGAAAGAAAGAAGAAAGGGAAAGUAGAAGGGCCAAAAA | 38.2 | 46 | – | – |
| UUUGAAUUGCAAGGAUAUCUUAUUUAGAUUUUAAGAGAAGGUGCUUUAUAGUUACAUGAGGAUCACCCAUGUAUUUCUUUUUAU | – | – | 25.5 | 17.7 |
| GGGCUCGGAGGAUAUACAUGAGGAUCACCCAUGUAUCUGGGUCUUAUUGGGCUCGGGUGUAGAAGGCUGGGUCU | 13.9 | 15.5 | – | – |
| GUAGAGUAAGGAUAUUGUGAAUAGGAUAGAAUGGUUAGAAACAAGAAGGUACAUGAGGAUCACCCAUGUAAUGU | 22.1 | 19.8 | – | – |
| UUCCGGGUGCAGAAGGGAUAGGCCUAUUUUCGUGGUAUCCAAACCUUACAUGAGGAUCACCCAUGUCAGGAUAUGCCCACGGAA | 4.93 | 4.72 | – | – |
| AUAUGGAAUACAGGAUAUGUAAGUUUUAAGUGUAUUGGUUAUUACUUUACAACAGAAGGGUAUUACAUGAGGAUCACCCAUGUA | – | – | 13.2 | 10.7 |
| UUCAUGUUGCGAGGAUAUCGUGUUAACAUGAGGAUCACCCAUGUAUAGGUUUAUUAAUUAGUUUUCGAGAAGGCGCUUUUAGUA | – | – | 215 | 158 |
| UAUAAACAUGAGGAUCACCCAUGUAAUAAUAUGGGAGGAUAUCAGAAUUUAUUUAUUUAAUGAGAAGGCCUAAUAU | – | – | 627 | 43.2 |
| UAAAAGACUAGCGAUCUAAAGAUCACAUGAGGAUCACCCAUGUAGGAUAUGAGCAGAAAAUCUGCUCAGAAGGACAUGCUAGUC | 5.88 | 9.18 | – | – |
| GUUUUACAUGAGGAUCACCCAUGUGAGGAUAUAUUGUUAUUUUUAAUAUUUUUUAGUGGUAGAAGGCGCGUGAU | 31.4 | 26 | – | – |
| ACGUCCCUCCAGAAGGGCAACUCGACAUGAGGAUCACCCAUGUUUACUUGCAGGAUAUGGUGGUAGAUCUAGUUAGCUCGAAGG | – | – | 176 | 47.4 |
| UUAUUUUUACAGAAGGUUUAAUACUAUGUAUGAGAAGGAUAUGUAACAUGAGGAUCACCCAUGUUUUAUUUAUAUGAGGUUCGU | 13.8 | 12.5 | – | – |
| CUGAGCAAUGUAGGAUAUCGACUGGAUAACAGUCGAGAAGGACAUGAGGAUCACCCAUGUCAAUGAGUGAAUAAUAAAGCUCAG | 20.4 | 118 | – | – |

| Sequence | apparent Kd [1] [nM] | apparent Kd [2] [nM] | apparent Kd [3] [nM] | apparent Kd [4] [nM] |
| --- | --- | --- | --- | --- |
| CCUAAGGACACAGGAUAUAGCGUGGUUGCUGGGCUCCAACGGCGAGCGGCGCUAGAAGGGUGACCACAUGAGGAUCACCCAUGU | – | – | 532 | 162 |
| CUUUCGUGAGGAUAUGUGGCUUCGAUCGUGAGAUCGAGGCUACAGAAGGCACAUGAGGAUCACCCAUGUUCCUC | 38.8 | 487 | – | – |
| CGCUAAGAUGGGUUUAAUGGAGCAUAGGAUAUGCUUGUACAUGAGGAUCACCCAUGUAAUAUUGUGCAGAAGGGUGCAUUUGCG | – | – | 126 | 75.1 |
| UAUAUAUAGUAAGGAUAUGUAGUUAUUUUAUAAACAGAAGGUACUGACAUGAGGAUCACCCAUGUUUUAGUGUGGGCAUGUAGA | 87.7 | 128 | – | – |
| UGGUACAUGAGGAUCACCCAUGUAAGAGCCCUCAUGCGAUGUAGAAGGUUAAUGCGUGUAGUGCUAAAGGAUAUACAUGAGUUU | 82.3 | 71.2 | – | – |
| UGAGCAAGAGGAUAUACAAGGCGACCGUGAGGUCGAGGGUUACAUGAGGAUCACCCAUGUAGAAGGCUUGUUCU | 37.1 | 323 | – | – |
| GUCAGUCGAGGAUAUACGAUCGUGCUUCGGCACGUAAGAUCACAUGAGGAUCACCCAUGUAGAAGGCGACUGAC | 32.5 | 257 | – | – |
| GGAUCGGACAGAGGAUAUACGUGCUAGAGAUACUAGCAAAAUUUCCUCACAUGAGGAUCACCCAUGUAGAAGGCUGUCCUAUCG | 15.9 | 327 | – | – |
| UGGUACAUGGGAGGAUAUGGGUAGAUAACAUGAGGAUCACCCAUGUUAAGAAAUGCCGAAAGGCACUAGAAGGCCCAUGUACCU | – | – | 637 | 46.7 |
| UUGUUAUAUGUAGGAUAUGCAUAUUAUUAUUAUGCAGAAGGACAUGAGGAUCACCCAUGUAUAUUAUUAUUAUAUGUUAUAUAU | 23.8 | 29.8 | – | – |
| GACAUGAGGAUCACCCAUGUCCUUCCAGAAGGCUGGCGCGCGAAACCUAAAUCAGUUCCGCGCACAGAGGAUAUGGGCAGUUGG | – | – | 72.2 | 15.9 |
| CGGUCACAUGAGGAUCACCCAUGUACCUACCCGAUGAAGUCGCAGGAUAUCCAUUACUUUACGUAGGAGAAGGGUGACGCUCGC | – | – | 49.7 | 79.3 |
| GGUUGGCGAGGAUAUACAUGAGGAUCACCCAUGUGGUCCUGUGGCUGGUCUAACCUUUGUAGAAGGCGCGGGUC | 225 | 186 | – | – |
| GAGCUAUGAGGAUAUGCAUAUAUACGGUUUCGUGUGGUACUACAUGAGGAUCACCCAUGUAGAAGGCGUGGCUG | 17.7 | 15.1 | – | – |
| AUUAUUUAGUGAGGAUAUACAGAUUAUGAGUUUGUAGAAGGCACUUUCCUCAGGACAUGAGGAUCACCCAUGUGUUAAUAAGAU | 89.7 | 316 | – | – |
| UCGGCGCGAGGAUAUGCGGCUUGUGCUUCGGGCCCUCGCGUACAUGAGGAUCACCCAUGUAGAAGGCGCGCCGC | 120 | 91.7 | – | – |
| UGUGUGUGGGCAGGAUAUGCAUGAAUAUGUAUGAUGUAGUGUGAUGUAACAUGAGGAUCACCCAUGUAGAAGGGCCGGUGUGUG | 99.3 | 116 | – | – |
| CGCUACAGCCAGAAGGACAUGAGGAUCACCCAUGUAGGAUAUGGGAGACGCGGUCCAGUGUAGAGAAACUACGCUACUGUAGCG | – | – | 87.3 | 73.4 |
